Only some compounds are listed: those with a hit (about 4% of all), similar ones and a draw of the others.
S1P3 antagonist: S1P3 receptor antagonists, primary screen, cell-based; Sphingosine 1-phosphate receptor 3 (Homo sapiens), Q99500; CHO S1P3 NFAT-BLA reporter, FRET fluorescence, antagonist mode; inhibition, % at 4.98 µM; actives 0.27% (n = 170,000); AID 485, 2006;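 active = inhibition above the plate cutoff, the mean inhibition of test wells on that plate plus 3 SD, cut at about 28% in these data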;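 note: cells challenged with S1P at its EC80 of 0.8 µM; blue over green emission ratio from cleaved BLA substrate after 4 h stimulation; 0% = S1P-stimulated wells and 100% = unstimulated DMSO-only wells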
Target sequence (Q99500 whole entry, looked up): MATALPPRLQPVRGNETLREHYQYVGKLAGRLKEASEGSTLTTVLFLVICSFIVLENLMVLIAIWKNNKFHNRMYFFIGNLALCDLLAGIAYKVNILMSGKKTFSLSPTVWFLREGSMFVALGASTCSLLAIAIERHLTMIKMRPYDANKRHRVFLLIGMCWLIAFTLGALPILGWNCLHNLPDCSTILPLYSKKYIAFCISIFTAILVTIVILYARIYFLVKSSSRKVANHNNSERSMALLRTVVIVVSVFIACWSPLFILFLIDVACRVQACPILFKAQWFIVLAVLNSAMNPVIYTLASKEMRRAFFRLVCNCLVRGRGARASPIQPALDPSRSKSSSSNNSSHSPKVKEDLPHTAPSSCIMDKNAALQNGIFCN
CHOP inh: inhibitors of CHOP promoter induction, primary screen, cell-based, unfolded protein response, luciferase reporter. CHO-K1 CHOP-promoter luciferase, tunicamycin-induced, 15-18 h. inhibition, % at 10 µM. actives 3.8% (n = 220,000);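 active = compounds that reduced the stress-induced luciferase reporter signal by more than about 70% of percent inhibition, limit read from the data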;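 note: 0% = tunicamycin plus vehicle and 100% = wells without tunicamycin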
MDM2 E3 inh: MDM2-luciferase reporter signal enhancers, primary screen, MDM2 E3 ligase inhibitor project, cell-based, luminescence, 1536-well; E3 ubiquitin-protein ligase Mdm2 (Homo sapiens), Q00987; cell-based MDM2 ubiquitination luciferase reporter, 2 h; 0 = plate control, 100 = twice control, blank-subtracted; signal enhancement, % at 5 µM; actives 0.11% (n = 210,000);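 active = signal enhancement of 30% or more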;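 note: luminescence tracks abundance of the self-degrading MDM2-luciferase fusion protein; higher signal means inhibition of MDM2 E3 ligase activity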
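Buffer or medium: Cells held in DMEM | Assay system: Stable mammalian line carrying autodegrading MDM2–luciferase fusion reporter | Quantity: 2000 cells/well | Times: 4 h settle plus 2 h compound, 37 °C | Doses: One concentration, 5 µM, with 0.2% DMSO | Technique: Luminescence with SteadyLite reagent, 15 min at room temperature | Benchmarks: Plate controls and plate blanks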
Hsp70 act: Hsp70 transcriptional activators, primary screen, cell-based, HeLa, Hsp70 promoter luciferase, luminescence, 10 µM; activation, % at 10 µM; actives 0.04% (n = 200,000); AID 1203, 2008; HeLa Hsp70 promoter luciferase reporter; scaled: vehicle 0, proteasome-inhibitor control 100%;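 active = activation above the mean across all tested compounds plus 3 SD, cutoff set per campaign, cut at about 5.5% in these data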;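 note: 100% = MG132 at 30 µM as the positive control and 0% = DMSO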
* hit, by the source's call; nt = not tested or not shown.

SMILES	S1P3 antagonist	CHOP inh	MDM2 E3 inh	Hsp70 act
O=C(c1ccc(-c2ccccc2)cc1)N1CCN(c2nc3ccccc3o2)CC1	52.9*	-9.5	-22.4	0.2
Cc1cccc(C)c1OCCn1nc(C(=O)O)c2ccccc2c1=O	nt	71.9*	-7.7	-0.3
CC[C@H](C)[C@@H](NC(=O)O[C@@H]1C(=O)c2cc(Br)ccc2O[C@H]1c1ccc2c(c1)OCO2)C(=O)OC	-8.9	6.2	nt	-0.1
Cc1ccc(C)c(NC(=O)CN(C)C(=O)[C@@H](NC(=O)c2ccc(C(C)(C)C)cc2)C(C)C)c1	-9.5	83.2*	-5.9	-0.5
Cc1cc(=O)[nH]c(SCC(=O)NCCC2=CCCCC2)n1	-6.8	-40.3	-13.0	-0.1
CC1=C(C)/C(=N/OC(=O)c2cccc([N+](=O)[O-])c2)C=CC1=O	nt	92.3*	nt	-0.4
CCCn1c(NC(=O)c2ccc(Br)cc2)nc2ccccc21	nt	83.5*	-11.9	0.0
CCC(=O)OCCNc1cc(SCCC(=O)OC)c2nonc2c1[N+](=O)[O-]	-20.6	10.5	nt	-0.2
CCOc1cccc(CNCc2ccc(C(=O)O)cc2)c1	-8.5	-17.6	-42.3	0.0
CC(C)(C)NC(=O)C(c1ccsc1)N(CCc1ccccc1)C(=O)Cn1nnc2ccccc21 (stereo unspecified)	nt	95.0*	-5.1	-0.4
CCOC(=O)c1ccc(NC(=O)c2nc[nH]c2C(=O)N[C@H](C)c2ccccc2)cc1	nt	70.2*	-0.2	nt
Cc1ccc2cccc(OCC(=O)Nc3ccc(N4CCOCC4)cc3)c2n1	-1.7	1.7	3.1	-0.1
CCN(C(=O)CSc1nc2ccccc2c(=O)n1CCOC)C1CCS(=O)(=O)C1 (stereo unspecified)	-12.7	17.7	-13.5	0.0
Cc1onc(-c2ccccc2)c1C(=O)NC(=S)NNC(=O)c1ccc(O)cc1O	-5.7	57.2	2.9	-0.4
O=C(Nc1ccc(-c2nc3ccccc3o2)cc1)c1ccc2c(c1)OCO2	17.3	84.9*	-21.7	-0.3
Cc1cc(SCC(=O)c2cc(C)n(C)c2C)nc2ccccc12	2.8	15.2	-11.3	-0.5
CSCCC(NC(N)=O)C(=O)Nc1ccc(F)c(Cl)c1 (stereo unspecified)	-3.3	16.6	nt	nt
Cc1ccc(CN=c2c([N+](=O)[O-])nn(-c3cccc(Cl)c3)n2O)cc1	-7.2	83.5*	-3.5	-0.2
CCOc1cc(Br)c(Br)c(C=Nc2ccc(NC(C)=O)cc2)c1O	-3.3	86.8*	-4.0	1.5
O=C(Nc1cccc(F)c1)C1CC(=O)N(c2ccc(Br)cc2)C1 (stereo unspecified)	4.8	40.2	-22.7	-0.4
CCOC(=O)/C(=N\Nc1ccccc1Cl)N1CC(C)OC(C)C1 (stereo unspecified)	-4.0	70.4*	nt	nt
Cc1ccc(N(CC(O)CON=C2c3ccccc3-c3ccccc32)S(C)(=O)=O)cc1 (stereo unspecified)	nt	91.1*	3.0	-0.6
O=C(Nc1nc(-c2ccccc2)cs1)c1ccc(Br)o1	16.6	74.4*	-8.0	0.0
CCOc1cc2[nH]c(=O)n(CCC(=O)N3CCN(c4ccccc4OC)CC3)c(=O)c2cc1OCC	-19.1	30.2	-19.2	-0.2
COc1cc(Cl)c(C)cc1NC(=O)CSc1ccc(C)cc1	nt	73.8*	-16.1	-0.3
SMILES	S1P3 antagonist	CHOP inh	MDM2 E3 inh	Hsp70 act
CC(NC(=O)CCSc1nc(-c2ccc3c(c2)OCO3)cc(C(F)(F)F)n1)c1ccccc1 (stereo unspecified)	nt	-15.6	-11.0	0.1
O=C(O)c1ccc(Cn2cnc3sc4c(c3c2=O)CCCC4)cc1	-3.1	21.0	-35.9	0.1
CCc1cccc2c1NC1(CCCC1)CC2C (stereo unspecified)	2.3	91.1*	nt	nt
Cc1ccc(/C=C/C(=O)c2ccccc(=O)c2O)c(C)c1	-10.9	76.6*	0.2	-0.4
CC(=O)N(C1CC(C)C(C#N)(C#N)C1(C#N)C#N)N(C)C (stereo unspecified)	16.4	91.7*	2.0	-0.2
N#Cc1c(N)nc2c(c1-c1cccc(O)c1)CCCCCC2	17.1	47.5	146.7*	-0.3
Cc1nc2ccc(NC(=S)NC3CCCCC3)cc2nc1C	3.6	-15.9	-14.8	0.1
O=C(NNc1nc(Nc2ccccc2)nc(N2CCOCC2)n1)Nc1ccc(Cl)cc1	-11.2	95.1*	-9.7	-0.5
COc1ccc2oc(C(=O)OC/C(O)=C(\C#N)c3nc4ccccc4[nH]3)c(C)c2c1	8.3	95.2*	nt	nt
N#C/C(=C(/O)COC(=O)CSc1ccc(Cl)cc1)c1nc2ccccc2[nH]1	-13.0	81.8*	-2.6	0.3
C=CS(=O)(=O)c1sc(Cl)c(N2CCOCC2)c1[N+](=O)[O-]	-1.6	103.8*	4.9	-0.2
O=C(CCC(=O)Nc1ccccc1Cl)NNC(=O)c1ccccc1[N+](=O)[O-]	-9.9	-3.1	-6.1	0.0
CC(=O)c1ccc(N(C(=O)Cc2c[nH]c3ccccc23)C(C(=O)NC2CCCCC2)c2cccs2)cc1 (stereo unspecified)	nt	-3.0	-4.2	-0.1
CC1Cc2ccccc2N1c1ncnc(N)c1[N+](=O)[O-] (stereo unspecified)	15.0	71.9*	-37.6	-0.3
NC(=O)C1CCN(C(=O)CSc2ccsc2[N+](=O)[O-])CC1	-10.6	18.4	4.2	0.1
Cc1c(C(=O)N2c3ccccc3Sc3ccccc32)cccc1[N+](=O)[O-]	-3.7	34.9	-20.3	-0.2
CCC(=O)OCCNc1cc(Sc2nccn2C)c2nonc2c1[N+](=O)[O-]	5.1	109.1*	-14.6	-0.4
COc1cccc(NS(=O)(=O)c2ccc(OC)c(OC)c2)c1	63.1*	11.3	-2.6	0.1
COC(=O)c1c(C)[nH]c(O)c1C=Nc1ccc(C(C)C)cc1	nt	25.7	-6.1	0.1
NNC(=O)c1cc2cc3ccccc3nc2s1	-12.3	-7.7	-11.7	-0.2
O=C(CNC(=S)N(Cc1ccccc1)Cc1cccnc1)N1CCOCC1	1.1	6.4	-6.8	0.1
COc1ccccc1-c1nc(-c2ccc(Br)o2)no1	nt	72.8*	-29.2	0.1
CC1Cc2nc(SCC(=O)Nc3nc4ccccc4s3)n(C)c(=O)c2S1 (stereo unspecified)	nt	75.4*	-7.7	-0.1
COc1cccc(/C=N/Nc2nc(Nc3ccc([N+](=O)[O-])cc3)nc(N3CCCC3)n2)c1O	-18.6	89.3*	-22.4	0.7
O=C(NCc1ccco1)c1ccc(Cn2c(=O)c3ccccc3n(Cc3cccc(Cl)c3)c2=O)cc1	nt	18.2	-5.3	-0.5
SMILES	S1P3 antagonist	CHOP inh	MDM2 E3 inh	Hsp70 act
C[C@H](NC(=O)OC(C)(C)C)C(=O)N/N=C/C1=Cc2ccccc2OC1	10.7	13.4	-19.6	nt
O=C(O)CC(Cc1ccc(Cl)cc1)C(=O)NCc1ccccc1 (stereo unspecified)	-11.8	0.2	-9.7	-0.4
COc1ccc(NC(=O)C(C)N2C(=O)c3ccccc3C2=O)cc1S(=O)(=O)N1CCOCC1 (stereo unspecified)	8.2	-6.4	-3.7	-0.3
COc1ccc(-c2nc3ccccc3c(=O)n2CCOc2c(C)cccc2C)cc1	4.1	9.1	3.9	-0.2
CSc1nnc(C)c(=O)n1COC(=O)/C=C/c1ccccc1	-5.2	-0.4	-9.5	0.0
O=C1[C@H]2[C@@H](C(=O)N1c1cc(Cl)cc(Cl)c1)[C@]1(C(=O)Nc3ccccc31)N1CCC[C@@H]21	28.9	33.2	-4.8	0.1
COCCn1c(=NC(C)=O)sc2cc([N+](=O)[O-])ccc21	-9.1	0.5	-5.6	-0.1
Cc1onc(-c2ccccc2)c1C(=O)NC(=S)NNC(=O)c1ccccc1O	18.5	77.5*	-13.9	-0.3

Compound activity from PubChem BioAssay.
